Test results published in ChEMBL document CHEMBL4118021, “Studies of TAK1-centered polypharmacology with novel covalent TAK1 inhibitors” (Bioorg Med Chem, 2017).

Legend:
[1] = target: Serine/threonine-protein kinase MARK2 (Homo sapiens) (UniProt Q7KZI7); test: Inhibition of MARK2 in human SKCO1 cells at 1 uM after 4 hrs using biotin labeled EVAVKIIDKTQLNSSSLQK probe by mass-spectrometric analysis relative to control; assay type: cell-based
[2] = target: Mitogen-activated protein kinase kinase kinase 4 (Homo sapiens) (UniProt Q9Y6R4); test: Inhibition of MAP3K4 in human SKCO1 cells at 1 uM after 4 hrs using biotin labeled DIKGANIFLTSSGLIK probe by mass-spectrometric analysis relative to control; assay type: cell-based
Sequence of Mitogen-activated protein kinase kinase kinase 4 (Homo sapiens) (Q9Y6R4 whole entry): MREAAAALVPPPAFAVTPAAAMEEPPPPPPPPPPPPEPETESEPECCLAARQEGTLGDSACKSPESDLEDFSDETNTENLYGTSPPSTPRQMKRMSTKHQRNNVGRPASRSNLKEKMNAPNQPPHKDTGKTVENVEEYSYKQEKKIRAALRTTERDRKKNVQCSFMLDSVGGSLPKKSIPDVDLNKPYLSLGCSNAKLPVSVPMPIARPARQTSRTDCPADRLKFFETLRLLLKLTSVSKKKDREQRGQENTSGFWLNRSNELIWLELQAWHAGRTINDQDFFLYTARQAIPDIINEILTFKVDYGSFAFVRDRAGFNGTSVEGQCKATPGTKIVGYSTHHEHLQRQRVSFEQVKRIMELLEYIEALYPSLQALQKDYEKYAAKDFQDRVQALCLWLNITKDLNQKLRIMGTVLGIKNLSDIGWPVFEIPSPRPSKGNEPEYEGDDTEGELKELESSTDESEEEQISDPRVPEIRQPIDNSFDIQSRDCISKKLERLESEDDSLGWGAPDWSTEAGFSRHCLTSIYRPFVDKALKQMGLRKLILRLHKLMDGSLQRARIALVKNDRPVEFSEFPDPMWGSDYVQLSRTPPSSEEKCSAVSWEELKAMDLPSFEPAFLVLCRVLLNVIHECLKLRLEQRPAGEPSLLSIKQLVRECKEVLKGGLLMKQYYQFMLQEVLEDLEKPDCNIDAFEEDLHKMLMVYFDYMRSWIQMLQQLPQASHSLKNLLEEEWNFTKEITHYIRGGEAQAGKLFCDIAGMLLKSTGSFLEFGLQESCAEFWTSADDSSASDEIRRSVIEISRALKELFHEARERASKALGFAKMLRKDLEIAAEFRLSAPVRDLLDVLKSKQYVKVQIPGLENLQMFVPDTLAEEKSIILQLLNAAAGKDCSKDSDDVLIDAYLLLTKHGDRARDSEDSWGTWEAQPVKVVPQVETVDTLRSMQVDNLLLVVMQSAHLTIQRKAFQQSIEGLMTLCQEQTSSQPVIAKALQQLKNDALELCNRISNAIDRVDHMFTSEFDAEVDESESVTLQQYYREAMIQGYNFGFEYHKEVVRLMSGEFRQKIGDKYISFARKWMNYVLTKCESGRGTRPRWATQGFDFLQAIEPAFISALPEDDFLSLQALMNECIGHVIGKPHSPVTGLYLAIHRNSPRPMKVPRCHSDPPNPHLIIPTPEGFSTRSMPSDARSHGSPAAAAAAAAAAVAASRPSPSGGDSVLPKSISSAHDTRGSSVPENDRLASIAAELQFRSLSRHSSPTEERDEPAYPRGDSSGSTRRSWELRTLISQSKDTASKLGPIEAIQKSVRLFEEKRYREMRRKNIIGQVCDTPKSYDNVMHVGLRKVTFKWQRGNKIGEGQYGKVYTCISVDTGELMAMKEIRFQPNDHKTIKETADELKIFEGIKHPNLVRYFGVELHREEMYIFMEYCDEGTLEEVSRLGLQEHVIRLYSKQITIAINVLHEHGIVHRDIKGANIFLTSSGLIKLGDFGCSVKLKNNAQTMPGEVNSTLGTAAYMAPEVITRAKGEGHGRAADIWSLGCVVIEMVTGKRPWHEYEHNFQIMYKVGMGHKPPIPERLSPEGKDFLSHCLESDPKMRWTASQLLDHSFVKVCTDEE

[3] = target: T1, Serine/threonine-protein kinase Nek9 (Homo sapiens) (UniProt Q8TD19); test: Inhibition of NEK9 in human SKCO1 cells at 1 uM after 4 hrs using biotin labeled DIKTLNIFLTK probe by mass-spectrometric analysis relative to control; assay type: cell-based
T1 sequence (whole entry): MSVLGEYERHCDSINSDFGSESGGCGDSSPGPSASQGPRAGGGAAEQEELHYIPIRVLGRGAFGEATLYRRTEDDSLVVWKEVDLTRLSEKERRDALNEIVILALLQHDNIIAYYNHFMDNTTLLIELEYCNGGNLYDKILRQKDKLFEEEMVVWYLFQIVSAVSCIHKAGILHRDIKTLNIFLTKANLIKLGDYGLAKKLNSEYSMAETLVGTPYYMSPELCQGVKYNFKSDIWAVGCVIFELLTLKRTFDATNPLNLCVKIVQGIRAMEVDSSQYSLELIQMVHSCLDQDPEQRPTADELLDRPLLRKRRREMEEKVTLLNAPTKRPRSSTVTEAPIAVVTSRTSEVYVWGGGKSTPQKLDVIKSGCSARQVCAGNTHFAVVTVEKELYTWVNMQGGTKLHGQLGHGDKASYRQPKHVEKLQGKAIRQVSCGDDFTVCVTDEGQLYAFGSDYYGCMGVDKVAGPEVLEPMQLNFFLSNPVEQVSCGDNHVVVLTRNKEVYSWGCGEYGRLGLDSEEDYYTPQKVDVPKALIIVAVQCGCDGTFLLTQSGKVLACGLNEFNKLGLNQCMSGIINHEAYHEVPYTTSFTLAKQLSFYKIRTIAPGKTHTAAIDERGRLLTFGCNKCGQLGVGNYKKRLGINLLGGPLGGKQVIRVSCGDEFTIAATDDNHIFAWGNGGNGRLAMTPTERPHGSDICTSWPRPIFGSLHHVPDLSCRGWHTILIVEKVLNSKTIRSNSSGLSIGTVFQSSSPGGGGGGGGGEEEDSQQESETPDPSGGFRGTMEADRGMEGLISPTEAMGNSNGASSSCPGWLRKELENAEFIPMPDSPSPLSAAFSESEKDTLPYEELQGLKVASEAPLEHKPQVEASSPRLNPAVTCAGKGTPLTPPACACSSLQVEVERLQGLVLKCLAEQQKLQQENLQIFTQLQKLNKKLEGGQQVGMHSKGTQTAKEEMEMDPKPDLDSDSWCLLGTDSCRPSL
Procedure, shortened: (§1)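 Live SK-CO-1 cells exposed to compound at 1 μM or DMSO for 4 h (KiNativ). Lysates then labeled with lysine-reactive ATP/ADP-biotin probe, and probe-labeled kinase peptides quantified by mass spectrometry. Percent inhibition of probe-dependent recovery calculated relative to DMSO-treated cells.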

[4] = target: Interferon-induced, double-stranded RNA-activated protein kinase (Homo sapiens) (UniProt P19525); test: Inhibition of PKR in human SKCO1 cells at 1 uM after 4 hrs using biotin labeled DLKPSNIFLVDTK probe by mass-spectrometric analysis relative to control; assay type: cell-based; procedure, shortened: as §1
Sequence of Interferon-induced, double-stranded RNA-activated protein kinase (Homo sapiens) (P19525 whole entry): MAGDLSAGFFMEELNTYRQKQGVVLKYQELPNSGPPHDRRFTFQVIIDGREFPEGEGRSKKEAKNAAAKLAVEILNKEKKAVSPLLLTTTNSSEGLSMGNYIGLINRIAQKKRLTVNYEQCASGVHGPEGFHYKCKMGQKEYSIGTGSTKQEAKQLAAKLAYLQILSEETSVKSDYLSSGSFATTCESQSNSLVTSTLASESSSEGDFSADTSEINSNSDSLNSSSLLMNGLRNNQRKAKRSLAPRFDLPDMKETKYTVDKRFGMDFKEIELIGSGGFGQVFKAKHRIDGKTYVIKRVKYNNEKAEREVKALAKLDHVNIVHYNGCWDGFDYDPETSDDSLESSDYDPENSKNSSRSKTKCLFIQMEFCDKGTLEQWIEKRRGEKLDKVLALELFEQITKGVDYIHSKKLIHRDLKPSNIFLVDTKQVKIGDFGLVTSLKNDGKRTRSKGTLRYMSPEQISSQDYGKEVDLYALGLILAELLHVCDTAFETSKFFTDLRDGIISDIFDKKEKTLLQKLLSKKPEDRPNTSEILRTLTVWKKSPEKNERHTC

[5] = target: Cyclin-dependent kinase 11B (Homo sapiens) (UniProt P21127); test: Inhibition of PITSLRE in human SKCO1 cells at 1 uM after 4 hrs using biotin labeled DLKTSNLLLSHAGILK probe by mass-spectrometric analysis relative to control; assay type: cell-based; procedure, shortened: as §1
Sequence of Cyclin-dependent kinase 11B (Homo sapiens) (P21127 whole entry): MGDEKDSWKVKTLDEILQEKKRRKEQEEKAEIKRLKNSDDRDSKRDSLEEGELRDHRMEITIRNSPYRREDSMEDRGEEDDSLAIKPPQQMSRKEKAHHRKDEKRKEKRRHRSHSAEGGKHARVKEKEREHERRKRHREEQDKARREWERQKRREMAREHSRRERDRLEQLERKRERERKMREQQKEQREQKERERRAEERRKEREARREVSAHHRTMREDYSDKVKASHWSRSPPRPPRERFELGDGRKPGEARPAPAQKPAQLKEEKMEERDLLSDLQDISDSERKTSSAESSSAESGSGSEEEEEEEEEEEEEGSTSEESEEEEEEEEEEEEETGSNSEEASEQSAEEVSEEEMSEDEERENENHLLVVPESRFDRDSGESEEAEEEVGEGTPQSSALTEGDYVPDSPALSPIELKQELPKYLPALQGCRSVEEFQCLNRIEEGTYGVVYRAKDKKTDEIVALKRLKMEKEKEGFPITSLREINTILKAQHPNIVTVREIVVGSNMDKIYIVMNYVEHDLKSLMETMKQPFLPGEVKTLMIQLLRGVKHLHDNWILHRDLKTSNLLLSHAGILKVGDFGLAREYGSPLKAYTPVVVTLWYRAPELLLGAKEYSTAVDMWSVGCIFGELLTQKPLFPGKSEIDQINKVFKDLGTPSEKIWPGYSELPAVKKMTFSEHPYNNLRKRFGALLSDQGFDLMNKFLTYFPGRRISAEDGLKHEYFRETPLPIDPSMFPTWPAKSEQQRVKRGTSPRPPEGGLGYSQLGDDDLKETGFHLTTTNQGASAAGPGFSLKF

[6] = target: T2, Dual specificity mitogen-activated protein kinase kinase 7 (Homo sapiens) (UniProt O14733); test: Inhibition of MAP2K7 in human SKCO1 cells at 1 uM after 4 hrs using biotin labeled DVKPSNILLDER probe by mass-spectrometric analysis relative to control; assay type: cell-based
T2 sequence (whole entry): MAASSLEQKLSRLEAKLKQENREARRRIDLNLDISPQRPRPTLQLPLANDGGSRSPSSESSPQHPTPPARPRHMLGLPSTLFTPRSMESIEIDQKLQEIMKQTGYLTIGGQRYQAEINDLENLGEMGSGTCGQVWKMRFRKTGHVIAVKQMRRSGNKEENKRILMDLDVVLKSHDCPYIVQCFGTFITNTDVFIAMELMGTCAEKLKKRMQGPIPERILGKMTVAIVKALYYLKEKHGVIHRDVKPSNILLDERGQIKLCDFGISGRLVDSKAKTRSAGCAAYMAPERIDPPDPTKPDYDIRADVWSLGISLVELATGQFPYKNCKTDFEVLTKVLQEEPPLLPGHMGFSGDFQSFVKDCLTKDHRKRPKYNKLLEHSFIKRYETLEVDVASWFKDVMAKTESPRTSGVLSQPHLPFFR

[7] = target: Aurora kinase A (Homo sapiens) (UniProt O14965); test: Inhibition of AurA in human SKCO1 cells at 1 uM after 4 hrs using biotin labeled GKFGNVYLAR probe by mass-spectrometric analysis relative to control; settings: pooled result: one value given for 3 cell lines, strains, targets or settings
Sequence of Aurora kinase A (Homo sapiens) (O14965 whole entry, looked up): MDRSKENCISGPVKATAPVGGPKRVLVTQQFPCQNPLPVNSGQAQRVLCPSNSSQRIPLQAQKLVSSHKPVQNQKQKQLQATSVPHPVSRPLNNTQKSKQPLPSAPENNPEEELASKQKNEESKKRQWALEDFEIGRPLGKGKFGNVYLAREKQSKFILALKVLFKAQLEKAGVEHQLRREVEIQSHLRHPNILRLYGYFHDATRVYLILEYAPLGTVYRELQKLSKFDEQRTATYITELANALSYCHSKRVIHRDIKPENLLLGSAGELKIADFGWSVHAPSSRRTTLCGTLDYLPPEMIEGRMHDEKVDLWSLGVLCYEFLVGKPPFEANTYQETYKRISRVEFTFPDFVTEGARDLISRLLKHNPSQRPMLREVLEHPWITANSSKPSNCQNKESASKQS

[8] = target: MAP/microtubule affinity-regulating kinase 3 (Homo sapiens) (UniProt P27448); test: Inhibition of MARK3 in human SKCO1 cells at 1 uM after 4 hrs using biotin labeled DLKAENLLLDADMNIK probe by mass-spectrometric analysis relative to control; assay type: cell-based
Sequence of MAP/microtubule affinity-regulating kinase 3 (Homo sapiens) (P27448 whole entry, looked up): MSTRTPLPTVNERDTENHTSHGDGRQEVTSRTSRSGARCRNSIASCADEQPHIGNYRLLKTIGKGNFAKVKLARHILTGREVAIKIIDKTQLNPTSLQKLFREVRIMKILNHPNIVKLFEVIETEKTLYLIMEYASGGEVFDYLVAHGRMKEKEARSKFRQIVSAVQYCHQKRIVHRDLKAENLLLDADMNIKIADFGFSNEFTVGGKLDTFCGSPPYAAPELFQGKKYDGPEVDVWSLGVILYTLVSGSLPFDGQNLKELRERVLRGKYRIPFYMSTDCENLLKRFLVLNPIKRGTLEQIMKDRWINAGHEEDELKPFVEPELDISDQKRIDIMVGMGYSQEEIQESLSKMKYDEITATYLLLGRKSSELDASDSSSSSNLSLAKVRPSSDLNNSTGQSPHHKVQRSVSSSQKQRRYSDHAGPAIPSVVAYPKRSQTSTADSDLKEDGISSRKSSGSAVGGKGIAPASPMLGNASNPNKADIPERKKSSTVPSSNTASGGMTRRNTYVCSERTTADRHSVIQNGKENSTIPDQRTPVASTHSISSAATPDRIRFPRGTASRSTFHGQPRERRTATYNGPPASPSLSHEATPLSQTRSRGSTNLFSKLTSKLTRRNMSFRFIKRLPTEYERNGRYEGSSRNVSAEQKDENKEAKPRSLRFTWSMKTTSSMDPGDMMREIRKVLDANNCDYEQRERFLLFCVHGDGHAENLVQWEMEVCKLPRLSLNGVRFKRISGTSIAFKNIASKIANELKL

Sequence of Serine/threonine-protein kinase MARK2 (Homo sapiens) (Q7KZI7 whole entry): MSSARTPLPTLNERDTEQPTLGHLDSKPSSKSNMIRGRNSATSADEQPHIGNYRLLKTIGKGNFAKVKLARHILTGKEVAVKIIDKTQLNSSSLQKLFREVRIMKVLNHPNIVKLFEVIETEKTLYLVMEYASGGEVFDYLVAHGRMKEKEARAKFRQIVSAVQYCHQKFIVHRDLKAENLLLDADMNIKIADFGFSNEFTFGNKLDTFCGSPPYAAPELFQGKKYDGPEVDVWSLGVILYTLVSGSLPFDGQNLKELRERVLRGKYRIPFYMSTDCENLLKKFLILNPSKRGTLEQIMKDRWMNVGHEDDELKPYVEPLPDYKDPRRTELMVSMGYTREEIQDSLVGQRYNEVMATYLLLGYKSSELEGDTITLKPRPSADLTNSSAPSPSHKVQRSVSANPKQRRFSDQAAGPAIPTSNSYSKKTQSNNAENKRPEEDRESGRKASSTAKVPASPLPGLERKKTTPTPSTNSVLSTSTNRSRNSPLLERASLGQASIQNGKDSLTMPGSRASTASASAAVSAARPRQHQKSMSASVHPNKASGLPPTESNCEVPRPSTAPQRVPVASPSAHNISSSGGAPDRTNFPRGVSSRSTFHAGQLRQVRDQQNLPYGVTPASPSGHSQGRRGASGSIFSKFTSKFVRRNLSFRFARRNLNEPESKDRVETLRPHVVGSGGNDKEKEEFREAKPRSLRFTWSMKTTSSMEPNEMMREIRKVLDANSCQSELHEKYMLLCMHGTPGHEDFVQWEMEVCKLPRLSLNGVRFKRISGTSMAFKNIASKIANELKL

SMILES	inhibition [1] [%]	inhibition [2] [%]	inhibition [3] [%]	inhibition [4] [%]	inhibition [5] [%]	inhibition [6] [%]	inhibition [7] [%]	inhibition [8] [%]
C=CC(=O)Nc1ccccc1Nc1nc(Nc2ccc(N3CCN(C)CC3)cc2)ncc1Cl	2.5	63.3	3.2	2.6	-5.5	13.7	95.1	-7.2
COc1cc(O)c2c(c1)/C=C/C[C@H](O)[C@H](O)C(=O)/C=C\C[C@H](C)OC2=O	-8.1	17.8	24.7	-6.6	-1.4	18.6	55.7	3.6
C=CC(=O)Nc1ccccc1Oc1nc(Nc2cnn(CCOC)c2)ncc1Cl	6.3	12.9	9	2.5	-0.8	12.3	57.9	-8.4
